IDH1 R132H inh: inhibitors of IDH1 R132H reductase, primary screen, biochemical, plate reader, single point | diaphorase/resazurin fluorescence, 60 min | inhibition, % at 10 µM | 0.18% of 70,000 active | AID 624101, 2012; in the data active = inhibition above about 34%; inconclusive = no clear call, values can overlap the other calls; inactive = below about 11%;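 also: 0% = DMSO and 100% = no enzyme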
T cruzi growth-1: T. cruzi intracellular proliferation inhibitors, primary screen, cell-based, beta-gal Tulahuen parasites, NIH3T3 host, luminescence | T. cruzi beta-gal in NIH3T3, GalScreen luminescence, 90 h | inhibition, % at 8.34 µM | 5.9% of 77,000 active | AID 624255, 2012;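 active = mean inhibition above about 93%, with at least 55% of replicates each passing it, limit read from the data, passing the limit was not always enough; inconclusive = only one of those two conditions holds; inactive = neither condition holds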
KDM4C inh: inhibitors of GASC-1 (KDM4C) histone demethylase, primary screen, biochemical, single concentration HTS; Lysine-specific demethylase 4C (Homo sapiens), Q9H3R0; GST-KDM4C 2-372, H3K9me3 peptide, LANCE TR-FRET; inhibition, % at 12.5 µM; 0.15% of 96,000 active;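 active = mean replicate inhibition above about 25%, with at least 55% of replicates also reaching it, limit read from the data, passing the limit was not always enough; inconclusive = only one of those two conditions met; inactive = neither condition met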
Target sequence (Q9H3R0 2-372 limits assumed): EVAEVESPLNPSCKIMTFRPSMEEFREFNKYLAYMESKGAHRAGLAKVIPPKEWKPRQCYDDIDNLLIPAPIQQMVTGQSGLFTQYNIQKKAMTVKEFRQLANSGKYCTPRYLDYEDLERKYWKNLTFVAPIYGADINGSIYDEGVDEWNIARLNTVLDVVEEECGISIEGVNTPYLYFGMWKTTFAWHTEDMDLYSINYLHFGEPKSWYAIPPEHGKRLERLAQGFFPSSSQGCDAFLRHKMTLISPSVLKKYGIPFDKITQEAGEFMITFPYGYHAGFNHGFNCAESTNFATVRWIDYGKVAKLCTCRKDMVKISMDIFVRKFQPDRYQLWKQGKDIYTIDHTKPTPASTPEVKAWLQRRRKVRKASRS
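System: N-terminal GST-fused human GASC-1 (KDM4C) fragment, residues 2-372; amount: enzyme final amount 10 nM; incubation: reaction 30 min RT, detection step 1 h RT; medium: HEPES buffer, pH 7.5, plus ascorbate; technique: LANCE TR-FRET, Eu antibody, ULight-streptavidin, EDTA, ex 340 nm, em 618/671 nm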
T cruzi growth-2: T. cruzi intracellular proliferation inhibitors, confirmation, cell-based, NIH3T3 host, beta-gal parasite, luminescence, cherry-pick; T. cruzi beta-gal in NIH3T3, GalScreen luminescence, 90 h; inhibition, % at 8.35 µM; 72% of 5,600 active; shares compounds with T cruzi growth-1; AID 651739, 2012;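 active = mean replicate inhibition above about 95% and at least 55% of replicates individually reaching it, limit read from the data; inconclusive = only one of the two criteria is met; inactive = neither criterion is met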
T cruzi growth-3: inhibitors of intracellular T. cruzi replication, confirmation, NIH3T3 host cells, beta-gal parasites, cherry-pick, set 2; inhibition, % at 2.09 µM; shares compounds with T cruzi growth-1; AID 651740, 2012; 21% of 5,600 active; T. cruzi beta-gal in NIH3T3, GalScreen luminescence, 90 h;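 active = mean inhibition above about 95%, with at least 55% of replicates also reaching it, limit read from the data; inconclusive = meets just one of the two conditions; inactive = meets neither condition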;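 also: plate controls were neutral control median for no effect and positive control median for full effect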
3T3 cytotox: cytotoxicity in mouse NIH/3T3 fibroblasts, confirmation, cytotoxicity control for T. cruzi proliferation inhibitor project, cell-based, cherry-pick, single point. shares compounds with T cruzi growth-1. NIH/3T3 viability, CellTiter-Glo ATP luminescence, 90 h. cytotoxicity (signal decrease), % at 8.35 µM. 14% of 5,600 active. AID 651742, 2012;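 active = mean signal decrease across replicates above about 35% based on untreated-well scatter, with enough replicates individually passing, limit read from the data; inconclusive = no rule stated though some were filed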;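 also: 0% = median of neutral control wells and 100% = median of positive control wells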
3T3 cytotox 2: NIH/3T3 fibroblast cytotoxicity, confirmation, cytotoxicity control, cell-based, cherry-pick, single point, set 2; shares compounds with T cruzi growth-1; NIH/3T3 viability, CellTiter-Glo ATP luminescence, 90 h; inhibition, % at 24.9 µM; 56% of 5,600 active; AID 651744, 2012;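 active = mean loss of cell viability signal at or above a set limit, and enough replicates individually reaching it; inconclusive = meets only the mean limit or only the replicate share; inactive = meets neither condition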;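 also: 0% = median of neutral control wells and 100% = median of positive control wells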
Active calls of the source: *; u = inconclusive; x = no result shown. Many of the other results were omitted from the sample, so hits are more common in it than they were.

SMILES	IDH1 R132H inh	T cruzi growth-1	KDM4C inh	T cruzi growth-2	T cruzi growth-3	3T3 cytotox	3T3 cytotox 2
CO[C@@H]1CN(C)C(=O)c2cc(NC(=O)c3ccccc3)ccc2OC[C@H](C)N(C(C)=O)C[C@H]1C	0	32	0	x	x	x	x
C[C@H](CO)N1C[C@H](C)[C@@H](CN(C)S(=O)(=O)c2cccs2)OCCCC[C@H](C)Oc2ccc(NS(=O)(=O)c3ccc(Cl)cc3)cc2C1=O	1	102	0	x	x	x	x
CCCC#Cc1ccc2c(c1)O[C@H](CN(C)C(=O)C1CCCCC1)[C@@H](C)CN([C@H](C)CO)S2(=O)=O	x	68	0	x	x	x	x
COc1ccc(NC(=O)Nc2ccc3c(c2)C(=O)N([C@@H](C)CO)C[C@H](C)[C@@H](CN(C)S(=O)(=O)c2ccc(OC)cc2)OCCCC[C@H](C)O3)cc1	x	u	0	108*	23	18	3
C[C@H]1CN([C@@H](C)CO)C(=O)CCCn2cc(nn2)CO[C@@H]1CN(C)C(=O)Nc1cccc(C(F)(F)F)c1	5	28	8	x	x	x	x
Cc1ccc(S(=O)(=O)Nc2ccc3c(c2)C(=O)N([C@@H](C)CO)C[C@H](C)[C@H](CN(C)C(=O)Nc2cccc4ccccc24)OCCCC[C@@H](C)O3)cc1	x	69	-2	x	x	x	x
OC[C@@H]1[C@@H](c2ccc(-c3ccccc3)cc2)[C@@H]2CN(CCC(F)(F)F)CCCCN12	x	91	0	x	x	x	x
C[C@@H]1CN([C@H](C)CO)C(=O)Cc2cc(NS(C)(=O)=O)ccc2O[C@H]1CN(C)Cc1ccc2c(c1)OCO2	0	-9	0	x	x	x	x
O=C(Nc1ccc(C(F)(F)F)cc1)Nc1ccc2c(c1)[C@@H]1C[C@@H](CC(=O)N3CCc4ccccc4C3)O[C@@H](CO)[C@@H]1O2	0	77	1	x	x	x	x
N#C[C@@H]1[C@H](c2ccc(-c3cccc(F)c3)cc2)[C@H](CO)N1S(=O)(=O)c1cccc(F)c1	x	102*	-1	107*	89	10	54*
C[C@@H]1CCCCO[C@H](CN(C)Cc2ccc3c(c2)OCO3)[C@@H](C)CN([C@@H](C)CO)C(=O)c2cc(NC(=O)NC3CCCCC3)ccc2O1	1	94	1	x	x	x	x
CC=Cc1ccc2n(c1=O)C[C@@H]1[C@@H](CO)[C@H](C(=O)NCCC)[C@H]2N1C(=O)c1ccccc1F (mixture of isomers)	x	100*	-1	-4	11	-10	4
N#C[C@H]1[C@H](c2ccc(C#CC3CCCCC3)cc2)[C@@H](CO)N1S(=O)(=O)c1ccccc1	x	92	-2	x	x	x	x
Cc1cccc(C)c1N(CC(=O)NC1CCCCC1)S(C)(=O)=O	0	x	x	x	x	x	x
C/C=C/c1ccc([C@H]2[C@@H](CNC(=O)C3CC3)N(C(=O)NCCC)[C@H]2CO)cc1	x	97*	-3	69	44	-21	-21
Cn1cnc(CCNC(=O)C[C@@H]2CC[C@H]3[C@@H](COC[C@H](O)CN3C(=O)C3CC3)O2)c1	x	12	1	x	x	x	x
CC1CC(=O)c2c(ccc3c2C(=O)c2cccc(O)c2C3O)C1 (centres undefined)	0	x	x	x	x	x	x
Cc1ccc(-c2ccc3c(c2)O[C@@H](CN(C)C(=O)Nc2ccc(F)cc2)[C@H](C)CN([C@H](C)CO)S3(=O)=O)cc1	-1	64	0	x	x	x	x
C[C@H](CO)N1C[C@H](C)[C@@H](CN(C)C(=O)NC2CCCCC2)OCCCC[C@H](C)Oc2ccc(NC(=O)Nc3ccc(C(F)(F)F)cc3)cc2C1=O	x	92	-1	x	x	x	x
C[C@H](CO)N1C[C@H](C)[C@H](CN(C)Cc2ccccc2)Oc2c(NC(=O)c3nc4ccccc4s3)cccc2C1=O	0	99*	-1	103*	47	-4	u
COc1cc(NC(=O)CCCN2C(=O)c3ccccc3C2=O)cc(OC)c1	-1	x	x	x	x	x	x
C[C@H](CO)N1C[C@H](C)[C@@H](CN(C)CC2CCCCC2)Oc2ccc(NS(=O)(=O)c3ccc(Cl)cc3)cc2CC1=O	0	94	0	x	x	x	x
OC[C@H]1[C@@H](c2ccc(C#CC3CCCC3)cc2)[C@@H]2CN(CCC(F)(F)F)CCCCN12	x	73	0	x	x	x	x
C=C1C[C@@]23CC[C@@H]4[C@](C)(C(=O)O)CCC[C@@]4(C)C2=CC[C@H]1C3	0	x	x	x	x	x	x
COc1ccc(S(=O)(=O)N(C)C[C@@H]2OCc3ccccc3-c3c(n(C)c4ccccc34)C(=O)N([C@@H](C)CO)C[C@@H]2C)cc1	0	u	-2	100*	67	-17	24*
SMILES	IDH1 R132H inh	T cruzi growth-1	KDM4C inh	T cruzi growth-2	T cruzi growth-3	3T3 cytotox	3T3 cytotox 2
COCC(=O)N1CC[C@H]2[C@@H]1c1cc(-c3cccc(OC)c3)ccc1N(C)[C@H]2CO	x	101*	2	108*	79	4	-7
COc1ccc(CCNC(=O)C(=O)c2c(-c3ccccc3)[nH]c3ccccc23)cc1OC	0	x	x	x	x	x	x
C[C@@H]1CN([C@@H](C)CO)C(=O)c2c(c3ccccc3n2C)-c2ccccc2CO[C@H]1CN(C)S(=O)(=O)c1cccc(C#N)c1	x	93	-1	x	x	x	x
CC1(C)CC(=O)C2=C(C1)N(Cc1cccnc1)C(=O)C2(NC(=O)c1ccco1)C(F)(F)F (centres undefined)	0	x	x	x	x	x	x
CCC(=O)N1CCC2(CC1)CN(S(=O)(=O)c1ccccc1)[C@@H](CO)c1[nH]c3cc(OC)ccc3c12	x	x	1	x	x	x	x
C[C@H](CO)N1C[C@H](C)[C@H](CN(C)Cc2ccc3c(c2)OCO3)OCCCC[C@H](C)Oc2ccc(N(C)C)cc2C1=O	x	72	-12	x	x	x	x
CCCC#Cc1ccc2c(c1)O[C@H](CN(C)S(=O)(=O)c1cccc(F)c1)[C@H](C)CN([C@H](C)CO)S2(=O)=O	0	122*	1	103*	108*	16	75*
N#Cc1c(NC(=O)CCN2C(=O)c3ccccc3C2=O)sc2c1CCCC2	0	x	x	x	x	x	x
C[C@H](CO)N1C[C@H](C)[C@H](CN(C)C(=O)Nc2ccccc2)Oc2ncc(C#Cc3cccc(F)c3)cc2C1=O	-2	35	0	x	x	x	x
C[C@@H]1CCCCO[C@H](CN(C)C(=O)Nc2ccc3c(c2)OCO3)[C@H](C)CN([C@@H](C)CO)C(=O)c2cc(NC(=O)Nc3ccc(F)cc3)ccc2O1	x	90	0	x	x	x	x
Cc1ccc(-n2c(SCC(=O)Nc3ccc(Cl)cc3C)nnc2-c2ccccc2)cc1	1	x	x	x	x	x	x
O=C(Nc1cc(F)ccc1F)N1CCCCN2[C@@H](CO)[C@@H](c3ccc(-c4cccnc4)cc3)[C@@H]2C1	x	82	0	x	x	x	x
C[C@@H]1CN([C@@H](C)CO)S(=O)(=O)c2ccc(C#CCN(C)C)cc2O[C@H]1CN(C)Cc1ccncc1	13	107*	6	108*	u	27	46*
CN1C(=O)c2cc(NC(=O)c3cccc(Cl)c3)ccc2OC[C@@H]2O[C@@H](CC(=O)NC3CCCCC3)CC[C@H]21	x	96*	3	u	43	9	u

Screens (PubChem)
